# Screening data (PubChem BioAssay)
# KCNK9 block = blocks the human KCNK9 two-pore domain potassium channel | Q9NPC2 | HEK293 KCNK9, FluxOR thallium flux fluorescence; hits give low values | B-score at 10 µM | 1.2% of 310,000 active;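 active = ratio B-score over 3 SD below the library mean, with starting fluorescence within 5 SD of its mean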;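 note: negative B-score means less thallium flux so channel inhibition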
# KCNK3 inh = human KCNK3 channel inhibition, primary screen; CHO-KCNK3 thallium flux, FluxOR fluorescence; hits give low values; 0.84% of 340,000 active; AID 602410; B-score at 10 µM;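 active = B-score under library mean minus 4 SD, starting fluorescence ratio at most library mean plus 5 SD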;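 note: more negative B-score means stronger inhibition of thallium flux through KCNK3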
# KCNQ1 pot = potentiators or activators of human KCNQ1 potassium channel | P51787 | CHO-K1 KCNQ1, thallium flux FluxOR fluorescence; hits give high values | B-score at 10 µM | 0.35% of 310,000 active | AID 2648;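 active = fluorescence ratio B-score, a plate-corrected score, at least three library SD, with initial intensity B-score within 5 SD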
#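 Assay system: CHO-K1 cells stably expressing KCNQ1. Medium: assay buffer for compound exposure, DMSO matched across wells. Timing: 37 °C overnight plating, 90-min dark dye load, 20-min compound pretreatment. Signal: kinetic FluxOR fluorescence, 10 s baseline plus 110 s post-stimulus.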
# Cl transport mod = KCC2 (human) Cl- transport modulation; Q9H2X9; KCC2 cells, thallium flux FluoZin-2 fluorescence; B-score of Tl+ flux slope (higher = more flux/activation; lower = inhibition) at 10 µM; 2.2% of 190,000 active;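 active = thallium flux slope and its plate-corrected score both differing from the plate sample mean at a set confidence after two filtering rounds, in either direction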;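 note: slope of fluorescence scaled to starting intensity during 10 to 20 s after thallium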
# Target sequence (Q9H2X9 whole entry, looked up): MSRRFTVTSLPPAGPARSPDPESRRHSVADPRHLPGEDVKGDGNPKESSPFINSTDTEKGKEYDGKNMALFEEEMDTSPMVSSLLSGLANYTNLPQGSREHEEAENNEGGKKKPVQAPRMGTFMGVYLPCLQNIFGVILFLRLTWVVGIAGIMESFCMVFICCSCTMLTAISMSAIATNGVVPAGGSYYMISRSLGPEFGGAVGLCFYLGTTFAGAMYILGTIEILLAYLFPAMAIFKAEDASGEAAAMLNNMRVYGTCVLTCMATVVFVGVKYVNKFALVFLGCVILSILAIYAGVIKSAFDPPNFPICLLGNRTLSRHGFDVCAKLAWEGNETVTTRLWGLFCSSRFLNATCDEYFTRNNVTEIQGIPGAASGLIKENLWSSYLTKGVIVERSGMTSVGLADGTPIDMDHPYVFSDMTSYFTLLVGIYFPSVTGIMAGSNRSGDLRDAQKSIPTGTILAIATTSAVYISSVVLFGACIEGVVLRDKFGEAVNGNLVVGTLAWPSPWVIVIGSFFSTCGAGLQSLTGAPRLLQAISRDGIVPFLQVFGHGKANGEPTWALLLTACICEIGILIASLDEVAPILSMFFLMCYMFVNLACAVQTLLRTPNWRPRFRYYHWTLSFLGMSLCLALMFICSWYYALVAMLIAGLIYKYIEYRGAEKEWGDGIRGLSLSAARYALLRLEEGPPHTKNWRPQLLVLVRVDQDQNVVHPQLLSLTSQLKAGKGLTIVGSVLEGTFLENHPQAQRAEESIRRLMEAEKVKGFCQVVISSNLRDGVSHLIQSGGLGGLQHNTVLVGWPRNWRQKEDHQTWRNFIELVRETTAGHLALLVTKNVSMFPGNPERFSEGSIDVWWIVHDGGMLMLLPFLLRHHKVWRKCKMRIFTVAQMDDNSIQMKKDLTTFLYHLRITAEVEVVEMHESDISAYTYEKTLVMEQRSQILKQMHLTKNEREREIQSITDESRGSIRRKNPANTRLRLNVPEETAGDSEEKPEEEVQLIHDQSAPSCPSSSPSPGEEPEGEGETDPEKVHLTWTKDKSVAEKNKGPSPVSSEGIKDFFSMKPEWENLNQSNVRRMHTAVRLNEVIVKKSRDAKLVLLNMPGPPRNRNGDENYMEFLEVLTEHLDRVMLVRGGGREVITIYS
# hERG rescue = compounds protecting human hERG from proarrhythmic drug block; Q12809; CHO-hERG, FluxOR thallium flux, dofetilide IC70 present; activation (rescue from dofetilide block), less the hit threshold, % at 10 µM; 0.51% of 310,000 active; AID 1511;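 active = activation above the mean of controls blocked by dofetilide plus 5 SD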;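 note: thallium influx through hERG after potassium depolarization seen as dye fluorescence rise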
# KCNQ1 block = blocks the human KCNQ1 potassium channel. P51787. CHO-K1 KCNQ1, FluxOR thallium flux fluorescence; hits give high values. B-score at 10 µM. 1.3% of 310,000 active. AID 2642;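 active = compounds whose thallium flux B-score, printed positive for inhibition, exceeds three library SD while starting fluorescence stays within three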;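 note: channel opened by potassium depolarization with thallium stimulus after 20 min compound exposure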
# KCC2 sec1 = confirmation of human KCC2 transport modulators; 15% of 3,700 active; normalised thallium flux (F/F0 slope) at 10 µM; shares compounds with Cl transport mod; HEK293-KCC2, thallium flux, FluoZin2 fluorescence; hits give high values;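 active = thallium flux slope above the same plate's solvent-only control mean plus 3 SD; inconclusive = the two replicate wells disagree; inactive = no significant difference from solvent-only control wells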
# KCC2 bumet counter = thallium flux despite bumetanide block in KCC2 cells, secondary assay 3; 49% of 3,700 active; normalized thallium flux at 10 µM; HEK293-KCC2 + bumetanide/ouabain, thallium flux FluoZin2; hits give high values; shares compounds with Cl transport mod; AID 1714;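 active = thallium entry rate above the same plate's blocked-transporter control wells by more than 3 SD; inconclusive = the two repeat wells disagree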;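 note: raw slope of fluorescence over initial fluorescence between 10 and 20 s after thallium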
# KCC2 secondary2 = confirmation of human KCC2 transport modulators | AID 1715 | 23% of 3,700 active | normalized thallium flux at 10 µM | HEK293-KCC2, thallium flux FluoZin2 fluorescence; actives lie on both sides; F/F0 rise rate, 10–20 s post-thallium | shares compounds with Cl transport mod;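 active = thallium flux slope more than 3 SD above or below the plate's solvent-only control mean, mostly below; inconclusive = the two repeat wells disagreed; inactive = no significant shift from solvent-only controls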;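 note: raw slope with 0.1% DMSO as baseline and bumetanide as block control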
# HEK293 Tl flux = parental HEK flux effect, counter-screen; shares compounds with Cl transport mod; HEK293 parental cells, thallium flux FluoZin2, ouabain; baseline-ratio fluorescence slope, 10–20 s after thallium; thallium flux rate (normalised fluorescence) at 10 µM; 46% of 3,700 active; AID 1716;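 active = thallium flux rate significantly above the same plate's solvent-only control wells, beyond their mean plus 3 SD; inconclusive = the two replicate wells gave conflicting results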
# KCC2 ouabain = modulates human KCC2 on retest with ouabain; shares compounds with Cl transport mod; HEK293-KCC2, thallium flux FluoZin2 fluorescence; bidirectional: low = inhibitor, high = activator; raw Tl+ flux slope (below DMSO = inhibition, above = activation) at 10 µM; 48% of 3,700 active;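 active = thallium flux slope beyond 3 SD from same-plate DMSO control mean in most replicates, usually higher, sometimes lower; inconclusive = repeat tests gave conflicting results; inactive = no significant difference from controls in most replicates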;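 note: slope of initial-normalized fluorescence between seconds 10 and 20 after thallium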
# HEK293 Tl flux2 = parental HEK flux effect, counter-screen 2; HEK293 parental, thallium flux FluoZin-2 fluorescence slope; 33% of 3,700 active; shares compounds with Cl transport mod; AID 1718; thallium flux slope at 10 µM;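 active = thallium flux slope above the same plate's solvent-control mean plus 3 SD in both duplicate wells; inconclusive = duplicate wells that disagreed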;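 note: run without ouabain in cells lacking the KCC2 cotransporter; slope of fluorescence scaled to its starting value between 10 and 20 s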
# Numbers without * were called inactive; i = inactive; ? = inconclusive; / = not tested or not shown. Hits are enriched below; roughly 4.1% of the tested compounds scored in any of these assays.
SMILES,KCNK9 block,KCNK3 inh,KCNQ1 pot,Cl transport mod,hERG rescue,KCNQ1 block,KCC2 sec1,KCC2 bumet counter,KCC2 secondary2,HEK293 Tl flux,KCC2 ouabain,HEK293 Tl flux2
COc1cc(C(=O)Nc2ccc3ccccc3c2)cc(OC)c1OC,i,/,i,/,-0.6,i,/,/,/,/,/,/
CC(C)(C)C(=O)Nc1ccnn1C1CCN(C(=O)c2cccc(Cl)c2)CC1,i,i,i,/,-10.7,i,/,/,/,/,/,/
Cc1ccc(C)c(N(C(=O)CCC(=O)Nc2cc(C)on2)C(C(=O)NC2CCCC2)c2ccco2)c1 (stereo not drawn),i,i,i,-4.26*,-4.2,i,?,0.00426,?,0.00669,0.0152,0.00898
O=C(NC(=S)Nc1ccc(Oc2ccccc2)cc1)c1ccc(Cl)cc1,i,i,i,30.8*,-3.4,i,0.00664,0.0224*,?,0.0163*,0.0278*,0.0137*
COC(=O)C1=C(Nc2ccccc2NS(=O)(=O)c2ccc(C(F)(F)F)cc2Cl)CSC1,i,i,i,5.53*,-11.2,6*,0.00743,0.0114*,0.0295,0.0121*,?,0.012*
Fc1ccc(-c2csc(Nc3ccccn3)n2)c(F)c1,i,i,i,/,-5.9,i,/,/,/,/,/,/
CNc1nc(=S)[nH]c2ccccc12,i,i,i,0.901,-3.3,i,/,/,/,/,/,/
Cc1ccc(S(=O)(=O)Nc2cc3c(C(=O)O)c(C)oc3c3ccccc23)c(C)c1,i,i,i,/,-5.4,i,/,/,/,/,/,/
CCCCn1nnnc1NCc1cc(OC)c(OC)cc1OC,i,i,i,4.89*,-4.9,i,0.00923,0.00615,0.0314,0.00705,0.0192,0.0102
CCCn1nnc(NC(=S)NC(=O)c2ccc(-c3ccc(Br)cc3)o2)n1,i,i,i,18.7*,-6.6,i,?,0.0152*,0.0284,0.0149*,0.057*,0.0106
c1coc(CNc2c3c(nc4ncnn24)CCCC3)c1,i,i,i,4.99*,-6.5,i,0.00666,0.00424,0.0273,0.00715,0.0178,0.00929
COC(=O)c1cnn(-c2nc(OC)cc(OC)n2)c1C,i,i,i,0.963,-7.9,i,/,/,/,/,/,/
CCCCNC(=O)CSc1nc2ccc(N3CCOCC3)cc2c(=O)n1CCc1ccccc1,i,i,i,2.2,-10.9,i,/,/,/,/,/,/
O=c1c2ccccc2c(-c2n[nH]c(=S)o2)nn1Cc1ccccc1,i,i,i,-4.92*,-9.0,i,0.00881,0.00568,?,0.00684,0.0136*,?
O=C(NC(=S)Nc1ccc2c(c1)OCO2)c1ccc(Cl)cc1,i,i,i,8.16*,-7.1,i,0.00934,0.0118*,0.0393,?,0.0259*,0.0117
CC(C)N1C(=O)S/C(=C/c2ccccc2OCc2ccc(C(=O)O)cc2)C1=O,i,i,i,-4.69*,-21.2,i,0.00644,0.00473,0.0244*,0.00638,0.0137*,0.0088
COc1ccc(OCC(=O)NNC(=O)c2cccs2)cc1,i,i,i,1.91,-7.6,i,/,/,/,/,/,/
O=C(Nc1ccc(Cl)cc1)c1cccnc1N1CCCCC1,i,i,i,-0.587,-7.2,i,/,/,/,/,/,/
CCc1ccc(NC(=O)c2c(Cl)nc(C)c(Cl)c2C)cc1,i,i,i,-4.23*,-7.1,i,0.00537,0.00533,0.0251*,?,0.0158*,0.012
COc1ccccc1NS(=O)(=O)c1ccc2oc(SCC(=O)N3CCNC3=O)nc2c1,/,i,/,/,/,/,/,/,/,/,/,/
COn1c(SCc2ccc(C)cc2C)nc2ccccc2c1=O,i,i,i,0.477,-8.6,i,/,/,/,/,/,/
CCOC(=O)c1cnc(-c2cccc(OC)c2)[nH]c1=O,i,i,i,/,-11.6,i,0.00675,?,0.0338,0.00825,0.0194,0.0112
CCCOP(=O)(c1ccccc1)c1ccccc1,i,i,i,0.0289,-5.0,i,/,/,/,/,/,/
S=C(Nc1ccccc1)N1CCN(C(=S)c2ccccc2)CC1,i,i,i,0.815,-6.4,i,/,/,/,/,/,/
O=C(COc1ccc(S(=O)(=O)Nc2ccccc2)cc1)NCc1ccccn1,i,i,i,/,-10.9,i,/,/,/,/,/,/
SMILES,KCNK9 block,KCNK3 inh,KCNQ1 pot,Cl transport mod,hERG rescue,KCNQ1 block,KCC2 sec1,KCC2 bumet counter,KCC2 secondary2,HEK293 Tl flux,KCC2 ouabain,HEK293 Tl flux2
Cn1c(=O)c2c(ncn2CC(=O)Nc2nnc(Cc3ccccc3)s2)n(C)c1=O,i,i,i,-0.757,-1.9,i,/,/,/,/,/,/
CC(C)Cc1c2c([nH]c(=S)c1C#N)CCCC2,i,i,i,27.4*,-2.4,i,0.0193*,0.0683*,0.037,0.0338*,0.0583*,0.0144*
CCOC(=O)c1c(C)nn(-c2ccc(NC(=O)CSCC(=O)O)cc2)c1C,i,i,i,-0.0685,-3.8,i,/,/,/,/,/,/
COCCNC(=O)CSc1ncnc2sc(-c3ccccc3)cc12,i,i,i,7.48*,-1.4,i,0.0164,0.0206*,0.0316,0.014*,0.0218*,0.0165*
CC(N)C(=O)NC(CO)C(O)C(N)C=O (stereo not drawn),/,i,/,/,/,/,/,/,/,/,/,/
CCOC(=O)c1cc(NCc2cccs2)ccc1N1CCOCC1,i,i,i,-0.11,-8.1,i,/,/,/,/,/,/
N#CCCn1c(O)c(N=NC(=O)CNC(=O)c2cccs2)c2ccccc21,i,i,i,/,-12.3,i,/,/,/,/,/,/
C=Cn1c(N2CCOCC2)nc2c1c(=O)[nH]c(=O)n2C,i,i,i,-0.887,-7.4,i,/,/,/,/,/,/
O=C1C2CCCN2C(c2ccccc2F)N1c1cccc(Cl)c1 (stereo not drawn),i,i,i,-3.74*,-4.4,i,0.0073,?,0.0311,?,0.0198,0.0121
O=C(NC(=S)NNC(=O)c1cccs1)c1ccco1,i,i,i,3.63*,-17.0,i,0.0183*,0.0294*,0.0377,0.0193*,0.0365*,0.0129*
COc1ccc2c(c1)C(=NO)c1cc(OC)ccc1-2,i,i,i,-0.0156,-7.3,i,/,/,/,/,/,/
